Results: ChEMBL document CHEMBL4765453, “Phenanthrolinic analogs of quinolones show antibacterial activity against M. tuberculosis” (Eur J Med Chem, 2020)
Converted amounts (≈) assume the structure as drawn. The source made the active and inactive calls. The calls are words filed in the database; no cut-off is given here.

How the values were obtained:
[1] = system: Mycobacterium tuberculosis; assay: Antitubercular activity against Mycobacterium tuberculosis H37Rv measured after 7 days by resazurin microtiter assay; assay type: functional; conditions: 168 h, time 7 day
Procedure, shortened: (§1)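 Resazurin microtiter assay with two-fold drug dilutions in complete 7H9 broth. Exponential-phase cells are diluted to a final OD600 of 0.005 in 7H9 without Tween. Incubation is 7 days at 37°C, then 0.01% resazurin is added and plates are held 24 h more. MIC is the lowest concentration preventing the blue-to-pink change. Each MIC is determined three times in duplicate experiments.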

[2] = Solubility of compound in water; assay type: physicochemical; conditions: buffer
[3] = system: Mycobacterium tuberculosis; assay: Antitubercular activity against Mycobacterium tuberculosis H37Rv infected in human macrophages assessed as intracellular bacterial load at 4 times MIC measured after 6 days (reference value: 5.57 to 6.43 logCFU/ml); assay type: functional, Macrophage; conditions: time 6 day
[4] = system: Acinetobacter baumannii; assay: Antibacterial activity against Acinetobacter baumannii measured after 7 days by resazurin microtiter assay; assay type: functional; conditions: 168 h, time 7 day
[5] = system: Mycobacterium tuberculosis; assay: Antitubercular activity against Mycobacterium tuberculosis H37Rv infected in human macrophages assessed as intracellular bacterial load at 0.5 MIC measured after 6 days (reference value: 5.57 to 6.43 logCFU/ml); assay type: functional, Macrophage; conditions: time 6 day
[6] = system: Klebsiella pneumoniae; assay: Antibacterial activity against Klebsiella pneumoniae measured after 7 days by resazurin microtiter assay; assay type: functional; conditions: 168 h, time 7 day
[7] = system: Mycolicibacterium aurum; assay: Antibacterial activity against Mycobacterium aurum measured after 7 days by resazurin microtiter assay; assay type: functional; conditions: 168 h, time 7 day; procedure, shortened: as §1
[8] = system: Mycolicibacterium smegmatis; assay: Antibacterial activity against Mycobacterium smegmatis measured after 7 days by resazurin microtiter assay; assay type: functional; conditions: 168 h, time 7 day; procedure, shortened: as §1
[9] = system: Mycobacterium tuberculosis; assay: Antitubercular activity against Mycobacterium tuberculosis XDR measured after 7 days by resazurin microtiter assay; assay type: functional; conditions: 168 h, time 7 day; procedure, shortened: as §1
[10] = system: Mycobacterium marinum; assay: Antibacterial activity against Mycobacterium marinum measured after 7 days by resazurin microtiter assay; assay type: functional; conditions: 168 h, time 7 day; procedure, shortened: as §1
[11] = system: Mycobacterium tuberculosis; assay: Antitubercular activity against Mycobacterium tuberculosis H37Rv infected in human macrophages assessed as intracellular bacterial load at 2 times MIC measured after 6 days (reference value: 5.57 to 6.43 logCFU/ml); assay type: functional, Macrophage; conditions: time 6 day
[12] = system: Pseudomonas aeruginosa; assay: Antibacterial activity against Pseudomonas aeruginosa measured after 7 days by resazurin microtiter assay; assay type: functional; conditions: 168 h, time 7 day
[13] = system: Macrophage; assay: Cytotoxicity against human macrophages assessed as reduction in cell viability measured after 6 days by Celltiter-glo assay; assay type: cell-based; conditions: 144 h; for Activity: human, macrophage, time 6 day
Procedure, shortened: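 Infected human macrophages, with or without drug, are incubated 6 days. Viability is checked by visual inspection and by CellTiter-Glo ATP luminescence.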

[14] = system: Mycobacterium tuberculosis; assay: Antitubercular activity against Mycobacterium tuberculosis H37Rv infected in human macrophages assessed as intracellular bacterial load at MIC measured after 6 days (reference value: 5.57 to 6.43 logCFU/ml); assay type: functional, Macrophage; conditions: time 6 day
[15] = system: Enterobacter cloacae; assay: Antibacterial activity against Enterobacter cloacae measured after 7 days by resazurin microtiter assay; assay type: functional; conditions: 168 h, time 7 day
[16] = system: Staphylococcus aureus; assay: Antibacterial activity against Staphylococcus aureus measured after 7 days by resazurin microtiter assay; assay type: functional; conditions: 168 h, time 7 day
[17] = system: Klebsiella aerogenes; assay: Antibacterial activity against Enterobacter aerogenes measured after 7 days by resazurin microtiter assay; assay type: functional; conditions: 168 h, time 7 day
[18] = system: Vero; assay: Cytotoxicity against African green monkey Vero cells assessed as reduction in cell viability measured after 24 to 48 hrs by Celltiter-glo assay; assay type: cell-based, Chlorocebus sabaeus; conditions: for Activity: chlorocebus sabaeus, vero, time 24-48 hrs
Procedure, shortened: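 Vero cells are grown in DMEM with 10% FBS and seeded at 25000 cells/well. Compound is added at 1% final DMSO, with 24 and 48 h incubation. ATP is read by CellTiter-Glo luminescence. IC50 is the concentration giving a 50% drop in ATP signal versus the DMSO control.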

[19] = system: Mycolicibacterium smegmatis; assay: Inhibition of DNA gyrase in Mycobacterium smegmatis assessed as elongation of bacterial cells at 2.5 ug/ml measured after 6 hrs by DAPI/FM 4-64 staining based confocal fluorescence microscopic analysis; conditions: dose 2.5 µg/ml
Procedure, shortened: (§2)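 M. smegmatis is grown in 7H9, and exponential cultures are treated 6 h at 37°C. Cells are fixed 10 min in 4% PFA in PBS and stained 20 min at room temperature with 2 µg/mL DAPI and 1 µg/mL FM 4-64. Imaging is by confocal microscopy with a 60x oil objective.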

[20] = system: Escherichia coli ATCC 25922; assay: Inhibition of DNA gyrase in Escherichia coli ATCC 25922 assessed as appearance of filamentous bacterial cells at 2.5 ug/ml measured after 1.5 hrs by DAPI/FM 4-64 staining based confocal fluorescence microscopic analysis; conditions: dose 2.5 µg/ml
Procedure, shortened: (§3)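 E. coli ATCC 25922 is grown in LB, and exponential cultures are treated 1.5 h at 37°C. Cells are washed in PBS, fixed 10 min in 4% PFA, and stained 20 min at room temperature with 2 µg/mL DAPI plus 1 µg/mL FM 4-64. Imaging is by confocal microscopy with a 60x oil objective.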

[21] = system: Mycolicibacterium smegmatis; assay: Inhibition of DNA gyrase in Mycobacterium smegmatis assessed as segmentation of bacterial cells at 2.5 ug/ml measured after 6 hrs by DAPI/FM 4-64 staining based confocal fluorescence microscopic analysis; conditions: dose 2.5 µg/ml; procedure, shortened: as §2
[22] = system: Escherichia coli ATCC 25922; assay: Inhibition of DNA gyrase in Escherichia coli ATCC 25922 assessed as elongation of bacterial cells at 2.5 ug/ml measured after 1.5 hrs by DAPI/FM 4-64 staining based confocal fluorescence microscopic analysis; conditions: dose 2.5 µg/ml; procedure, shortened: as §3
[23] = system: Escherichia coli ATCC 25922; assay: Inhibition of DNA gyrase in Escherichia coli ATCC 25922 assessed as change in DNA morphology at 2.5 ug/ml measured after 1.5 hrs by DAPI/FM 4-64 staining based confocal fluorescence microscopic analysis; conditions: dose 2.5 µg/ml; procedure, shortened: as §3

In the case of `CCOC(=O)c1cn(C)c2c(cc(Br)c3cccnc32)c1=O`, the MIC90 [1] is reported as 290 µM (≈ 105 µg/mL) and the solubility [2] is reported as “Insoluble”.

For `CCn1cc(C(=O)Nc2ccccc2)c(=O)c2ccc3cccnc3c21`, the MIC90 [1] was 312 µM (≈ 107 µg/mL) and the solubility [2] was “Insoluble”.

`CO[C@H]1/C=C/O[C@@]2(C)Oc3c(C)c(O)c4c(O)c(c(/C=N/N5CCN(C)CC5)c(O)c4c3C2=O)NC(=O)/C(C)=C\C=C\[C@H](C)[C@H](O)[C@@H](C)[C@@H](O)[C@@H](C)[C@H](OC(C)=O)[C@@H]1C` [RIFAMPIN] showed an MIC90 [1] of 0.76 µM (≈ 0.625 µg/mL).

For `CCOC(=O)c1cn(CC)c2c(ccc3cccnc32)c1=O`, the MIC90 [1] was 170 µM (≈ 50.3 µg/mL) and the solubility [2] was “Insoluble”.

In the case of `CCn1cc(C(=O)Nc2ccccc2)c(=O)c2cc([N+](=O)[O-])c3cccnc3c21`, the MIC90 [1] is reported as 275 µM (≈ 107 µg/mL) and the solubility [2] is reported as “Insoluble”.

In the case of `Cn1cc(C(=O)O)c(=O)c2ccc3cccnc3c21`, the MIC90 [1] is reported as 25.8 µM (≈ 6.56 µg/mL) and the solubility [2] is reported as “Insoluble”.

In the case of `CCn1cc(C(=O)O)c(=O)c2cc(Br)c3cccnc3c21`, the MIC90 [1] is reported as 9.39 µM (≈ 3.26 µg/mL) and the solubility [2] is reported as “Insoluble”.

With `CCOC(=O)c1cn(CC)c2c(cc(Cl)c3cccnc32)c1=O` the MIC90 [1] was 166 µM (≈ 55 µg/mL) and the solubility [2] was “Insoluble”.

For `CCOC(=O)c1cn(CC)c2c(cc(Br)c3cccnc32)c1=O`, the MIC90 [1] was 318 µM (≈ 119 µg/mL) and the solubility [2] was “Insoluble”.

Molecule `CCOC(=O)c1cn(C)c2c(cc([N+](=O)[O-])c3cccnc32)c1=O` has an Activity [3] of 3.06 log10CFU/ml, an MIC90 [4] greater than 100 µM and an Activity [5] of 4.22 log10CFU/ml. The MIC90 [6] was greater than 275 µM, the MIC90 [7] was greater than 100 µM and the MIC90 [8] was greater than 100 µM. It also gave an MIC90 [9] of 1.21 µM (≈ 0.396 µg/mL), an MIC90 [10] of 0.15 µM (≈ 0.0491 µg/mL) and an Activity [11] of 3.45 log10CFU/ml. For the same molecule, the MIC90 [12] was greater than 100 µM, the IC50 ([13]; Homo sapiens, Macrophage) was greater than 50 µg/mL and the Activity [14] was 3.63 log10CFU/ml. For the same molecule, the MIC90 [15] was greater than 275 µM, the MIC90 [16] was greater than 275 µM and the MIC90 [17] was 309 µM (≈ 101 µg/mL). The MIC90 [1] was 1.21 µM (≈ 0.396 µg/mL), the solubility [2] was “Insoluble” and the IC50 ([18]; Chlorocebus sabaeus, Vero) was greater than 50 µg/mL.

In the case of `CCn1cc(C(=O)O)c(=O)c2cc([N+](=O)[O-])c3cccnc3c21`, the Activity [3] is reported as 3.24 log10CFU/ml, the MIC90 [4] is reported as 93.4 µM (≈ 29.2 µg/mL) and the Activity [5] is reported as 4.19 log10CFU/ml. It also gave an MIC90 [6] greater than 275 µM, an MIC90 [7] of 10.7 µM (≈ 3.34 µg/mL) and an MIC90 [8] of 21.4 µM (≈ 6.69 µg/mL). The MIC90 [10] was 1.3 µM (≈ 0.407 µg/mL), the Activity [11] was 3.21 log10CFU/ml and the MIC90 [12] was greater than 100 µM. The Activity [13] was “Non-Toxic”, the Activity [14] was 3.69 log10CFU/ml and the MIC90 [15] was greater than 275 µM. It also gave an MIC90 [16] of 10.7 µM (≈ 3.34 µg/mL), an MIC90 [17] of 42.7 µM (≈ 13.4 µg/mL) and an MIC90 [1] of 5.84 µM (≈ 1.83 µg/mL). For the same molecule, the solubility [2] was “Insoluble” and the Activity [18] was “Non-Toxic”.

For `Cn1cc(C(=O)O)c(=O)c2cc([N+](=O)[O-])c3cccnc3c21`, the Activity [3] was 3.01 log10CFU/ml, the inhibition [19] was “Active” and the inhibition [20] was “Active”. The inhibition [21] was “Active”, the MIC90 [4] was greater than 100 µM and the Activity [5] was 3.78 log10CFU/ml. For the same molecule, the MIC90 [6] was greater than 275 µM, the MIC90 [7] was 11.2 µM (≈ 3.35 µg/mL) and the MIC90 [8] was 11.2 µM (≈ 3.35 µg/mL). For the same molecule, the MIC90 [9] was 2.64 µM (≈ 0.79 µg/mL), the MIC90 [10] was 0.7 µM (≈ 0.209 µg/mL) and the Activity [11] was 2.77 log10CFU/ml. For the same molecule, the MIC90 [12] was greater than 100 µM, the Activity [13] was “Non-Toxic” and the Activity [14] was 3.65 log10CFU/ml. It also gave an MIC90 [15] greater than 275 µM, an MIC90 [16] of 22.4 µM (≈ 6.69 µg/mL) and an MIC90 [17] of 44.7 µM (≈ 13.4 µg/mL). The inhibition [22] was “Active”, the MIC90 [1] was 2.64 µM (≈ 0.79 µg/mL) and the solubility [2] was “Insoluble”. The inhibition [23] was “Active” and the Activity [18] was “Non-Toxic”.

For `Cn1cc(C(N)=O)c(=O)c2cc([N+](=O)[O-])c3cccnc3c21`, the MIC90 [1] was 1.4 µM (≈ 0.418 µg/mL) and the solubility [2] was “Insoluble”.

With `CCn1cc(C(=O)NN)c(=O)c2cc([N+](=O)[O-])c3cccnc3c21` the MIC90 [1] was 9.84 µM (≈ 3.22 µg/mL) and the solubility [2] was “Insoluble”.

Molecule `NCC[C@H](O)C(=O)N[C@@H]1C[C@H](N)[C@@H](O[C@H]2O[C@H](CN)[C@@H](O)[C@H](O)[C@H]2O)[C@H](O)[C@H]1O[C@H]1O[C@H](CO)[C@@H](O)[C@H](N)[C@H]1O` [AMIKACIN] has an MIC90 [4] of 14.6 µM (≈ 8.57 µg/mL), an MIC90 [7] of 1.83 µM (≈ 1.07 µg/mL) and an MIC90 [8] of 0.46 µM (≈ 0.269 µg/mL). It also gave an MIC90 [10] of 3.66 µM (≈ 2.14 µg/mL), an MIC90 [12] of 3.66 µM (≈ 2.14 µg/mL) and an MIC90 [1] of 1.83 µM (≈ 1.07 µg/mL).
